Screening results as filed in PubChem BioAssay.
aDG glyco up – activators of alpha-DG glycosylation, primary screen, uHTS, Pro5-aDG cells, AlphaScreen; alpha-DG glycosylation AlphaScreen (IIH6); 0% Pro5, 100% B10-LARGE cell signal; activation, % at 10 µM; hit rate 0.22% among 360,000;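 active = activation of at least 8% versus controls, or a plate z-score of at least 8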;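 also: Pro5 are CHO cells carrying HIG-tagged alpha-DG that lacks glycosylation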
UPR XBP1 act – activators of adaptive XBP1 UPR arm, primary screen, cell-based, CHO-XBP1 luciferase reporter, luminescence, uHTS. IRE1-XBP1 UPR activation; percent of tunicamycin response, DMSO as zero. activation, % at 20 µM. hit rate 0.33% among 330,000. AID 463104, 2010;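 active = versus positive control, 20 µM dose yields 30% or more activation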
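Material: CHO cell line with stable XBP1 luciferase reporter; schedule: 16-18 h cell attachment at 37 °C, then 6 h compound exposure; signal: glow luminescence from Steady-Glo reagent; medium: serum-containing F12 medium, 10% FBS; benchmarks: tunicamycin 10 µg/mL and vehicle-only wells; read-out: percent activation relative to tunicamycin reference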
CHOP inhibitor – inhibitors of CHOP promoter induction, primary screen, cell-based, unfolded protein response, luciferase reporter; CHO-K1 CHOP-promoter luciferase, tunicamycin-induced, 15-18 h; inhibition, % at 10 µM; hit rate 3.8% among 220,000;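 active = compounds that reduced the stress-induced luciferase reporter signal by more than about 70% of percent inhibition, limit read from the data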
MPTP block – mitochondrial permeability transition pore inhibitors, primary screen, biochemical, isolated mouse mitochondria, absorbance. Ca2+ swelling absorbance, 30 min. inhibition, % at 10 µM. hit rate 1.4% among 360,000;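 active = inhibition of 50% or more, scaled per plate between neutral and stimulator controls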
NR3A LBD binder – binders of NR3A ligand-binding domain, primary screen, biophysical, differential scanning fluorimetry, uHTS | Glutamate receptor ionotropic, NMDA 3A (GRIN3A) ligand-binding domain | NR3A LBD differential scanning fluorimetry, Tm shift; 0% = protein alone, 100% = glycine-bound protein | Tm shift relative to glycine control, % at 25 µM | hit rate 2.5% among 340,000;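 active = melting temperature shift of at least 10% of the positive control shift, at one fixed dose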
CHOP UPR activ – activators of apoptotic CHOP UPR arm, primary screen, cell-based, CHO-CHOP luciferase reporter, luminescence, uHTS. UPR activation; percent of tunicamycin response over DMSO baseline. activation, % at 10 µM. hit rate 0.34% among 330,000;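 active = at 10 µM dose, activation of 40% or more, normalized to positive control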
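Test system: CHO-CHOP cells, stable luciferase reporter of PERK-eIF2a-CHOP signalling | Quantity: 500 CHO-CHOP cells per well | Buffer or medium: F12 plus 10% serum | Compound dosing: 10 µM single point, 0.5% DMSO | Schedule: 6 h compound treatment, 37 °C | Signal: Luciferase luminescence | Control set: Tunicamycin high control, DMSO low control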
Rh123 counter – fluorescence retest of MPTP screen hits in isolated mitochondria, single concentration; membrane potential, Rhodamine 123 fluorescence; hit rate 78% among 5,000; inhibition, % at 10 µM; shares compounds with MPTP block; in the data active = inhibition above about 22%
MPTP swell DR – mitochondrial permeability transition pore inhibitors, dose response, biochemical, absorbance, uHTS hits. shares compounds with MPTP block. isolated mitochondria swelling. IC50, µM. hit rate 58% among 780. AID 651561, 2012; in the data active = IC50 below about 20 µM
MPTP cs DR – fluorescent counter-screen in isolated mitochondria, dose response, counter-screen for MPTP inhibitor project, biochemical, fluorescence, uHTS hits | isolated mitochondria counterscreen, fluorescence read-out | IC50, µM | hit rate 49% among 780 | shares compounds with MPTP block; in the data active = IC50 below about 80 µM
Large screens that a line does not name were inactive (follow-up assays come after a bar, where shown). Only some compounds are listed: those with a hit (about 5.6% of all), similar ones and a draw of the others.

O=C(Nc1ccc(F)c(Cl)c1)c1ccccc1	none (no result: CHOP inhibitor)
Cc1c(Cl)c([N+](=O)[O-])nn1CCCC(=O)Nc1cc(Oc2ccccc2)cc([N+](=O)[O-])c1	MPTP block 85, NR3A LBD binder 18 | Rh123 counter 83
Cc1cc(C)c(OCC(=O)N2CC=C(c3ccccc3)CC2)c(C)c1	none (no result: CHOP inhibitor)
O=S(=O)(c1ccccc1)N(F)S(=O)(=O)c1ccccc1	none (no result: CHOP inhibitor)
Fc1ccc(NC(=S)Nc2cccnc2)cc1Cl	MPTP block 101 | Rh123 counter 92
CC(C)CSC1=NSC2=NC(=O)/C(=C\c3ccccc3)C(=N)N12	MPTP block 73 | Rh123 counter 91
CC(C)CCCCCCNC(=S)Nc1ccc(S(=O)(=O)N2CCOCC2)cc1	CHOP inhibitor 76, MPTP block 84, NR3A LBD binder 27 | Rh123 counter 83
C/C(=N\NC(=O)C1CC1(c1ccccc1)c1ccccc1)c1cccc([N+](=O)[O-])c1 (stereo unspecified)	none
CC(C)(C)c1ccc(S(=O)(=O)N2CCC(N3CCCCC3)CC2)cc1	MPTP block 71.2 (no result: CHOP inhibitor) | Rh123 counter inactive | MPTP swell DR inactive | MPTP cs DR 27.2
COc1ccc(N=Nc2cc(OC)c(N)cc2OC)cc1	none (no result: UPR XBP1 act, CHOP inhibitor, CHOP UPR activ)
Cc1nc(-c2ccc(Cl)cc2)sc1C1(C)CC(c2cccc(F)c2)=NO1 (stereo unspecified)	none
O=C(CSc1nc(-c2ccco2)cc(C(F)(F)F)n1)Nc1ccc(C(=O)N2CCCCC2)cc1	MPTP block 54 | Rh123 counter 92
O=C(CSc1nc2cc(Cl)ccc2o1)Nc1ccc(N2CCOCC2)cc1	MPTP block 51 | Rh123 counter 68
O=C(CSc1nc2nc(-c3cccs3)cc(C(F)(F)F)c2c(=O)[nH]1)Nc1c(F)c(F)c(F)c(F)c1F	MPTP block 55, NR3A LBD binder 22 | Rh123 counter 70
CN1CCN(/N=C/c2ccc(Cl)c(Cl)c2)CC1	MPTP block 89.8 | Rh123 counter inactive
CC(C)(C)c1ccc(-c2cn(-c3ccc(Br)cc3)c3[n+]2CCCS3)cc1	MPTP block 52.8 (no result: UPR XBP1 act, CHOP UPR activ) | Rh123 counter 99.3
CCOC(=O)c1c(-c2ccccc2)oc2ccc(OCC(O)CN(C)C)cc12 (stereo unspecified)	MPTP block 98.8 (no result: CHOP inhibitor) | Rh123 counter inactive | MPTP swell DR 6.51 | MPTP cs DR inactive
Cc1snc(SCC(=O)c2ccc(Cl)cc2)c1C#N	none
C=CCNCCCOc1ccc(C)cc1Br	MPTP block 81 | Rh123 counter inactive | MPTP swell DR 15 | MPTP cs DR inactive
COc1ccc(OCCCC(=O)Nc2cccc(SC)c2)cc1	none
Oc1cc(CNC2CCCCC2)c(O)cc1CNC1CCCCC1	none (no result: UPR XBP1 act, CHOP inhibitor, CHOP UPR activ)
N#Cc1ccccc1NC(=O)COC(=O)CN1C(=O)C2CCCCC2C1=O (stereo unspecified)	none (no result: CHOP inhibitor)
CC1=CC(=O)C(C(C)C)=C/C1=N/OS(=O)(=O)c1ccccc1	CHOP inhibitor 106, MPTP block 96 | Rh123 counter 92
CCN(Cc1ccccc1)CC(O)COC(c1ccc(OC)cc1)c1ccc(OC)cc1 (stereo unspecified)	MPTP block 79.3 (no result: CHOP inhibitor) | Rh123 counter inactive | MPTP swell DR inactive | MPTP cs DR 54.3
CC(C)C(=O)Nc1ccc(Sc2ccc(F)cc2)cc1	MPTP block 52 | Rh123 counter 37
O=C(O)c1ccc(S(=O)(=O)NCC2CCCO2)cc1 (stereo unspecified)	none (no result: CHOP inhibitor)
Cc1cccnc1N(C(=O)Nc1ccccc1)C1=NCC(C)(C)S1	none
O=C(COC(=O)c1ccc(F)c(S(=O)(=O)N2CCOCC2)c1)NCc1ccccc1	none (no result: CHOP inhibitor)
NC(=O)c1cc(S(=O)(=O)N2CCc3ccccc3C2)cs1	none (no result: CHOP inhibitor)
Cc1cc(NC(=O)Nc2ccccc2F)ccc1Br	MPTP block 84, NR3A LBD binder 26 | Rh123 counter 91
COc1ccccc1NC(=O)NCC(=O)Nc1ccc(F)c(F)c1	none
CCCCc1ccc(N/C(N)=N/c2nc(C)cc(C)n2)cc1	MPTP block 87 | Rh123 counter 89
Cc1cccc(NC(=O)Nc2ccc(S(N)(=O)=O)cc2)c1	none
Cc1cccc(N2C(=O)CS/C2=N\NC(=O)c2ccc(Br)cc2)c1C	none
COc1ccc(CCNc2ccc(N3C(=O)CC(C)C3=O)cc2[N+](=O)[O-])cc1OC (stereo unspecified)	MPTP block 96.2 | Rh123 counter 81.7
Cc1ccc(C)c(NC(=O)CN(C)C(=O)c2ccccc2OCc2c(C)noc2C)c1	none (no result: CHOP inhibitor)
COc1cc(C(=O)Nc2ccc(Cl)c(C(F)(F)F)c2)cc(OC)c1OC	MPTP block 80.8 | Rh123 counter 77.4
O=C(c1cccc2ccccc12)C1CCCN(C(=O)c2ccc(N3CCOCC3)cc2)C1 (stereo unspecified)	none
CCCCCc1ccc(-c2cn(CN3C(=O)c4ccccc4C3=O)nn2)cc1	MPTP block 71 (no result: CHOP inhibitor) | Rh123 counter inactive | MPTP swell DR <0.2 | MPTP cs DR <2.5
CCOC(=O)N1CCN(S(=O)(=O)c2ccc(C(=O)N(CCCN(C)C)c3nc4c(C)c(C)ccc4s3)cc2)CC1	MPTP block 75 (no result: CHOP inhibitor) | Rh123 counter inactive | MPTP swell DR 5.5 | MPTP cs DR inactive
O=C(Nc1ccc(Cl)cc1)Nc1ccc2c(c1)N1CCN=C1S2	MPTP block 93, NR3A LBD binder 14 | Rh123 counter 77
C[C@H]1O[C@H](C2CCCC2)CC2=C1C(=O)OC(C)(C)O2	none (no result: UPR XBP1 act, CHOP inhibitor, NR3A LBD binder, CHOP UPR activ)
COc1cccc(/C=N/NC(=S)NC2CC3CCC2C3)c1OC (stereo unspecified)	none
